Screens: PubChem, SRMLSC
The entries come from a sample that favours hits as a whole.
H69AR growth 86K: blocks growth of human H69AR lung tumor cells; H69AR lung tumor viability, ATP luminescence, 72 h; active compounds read low; AID 598; viability, % at 10 µM; hit rate 6% among 85,000;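 active = viability at or below 40%; inactive = viability above 40%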;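 note: multidrug resistant small cell line overexpressing MRP-1 efflux transporter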
bCat KO growth: beta-catenin-lacking colon tumor cell growth suppression | HCT116 beta-catenin knockout viability, CellTiter-Glo, 60 h; active compounds read low | viability, % at 10 µM | hit rate 1.5% among 140,000 | AID 818;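 active = viability at or under a set limit, the compound median less 4 SD, cut at about 6% in these data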
HUVEC inhibit: inhibitors of human endothelial cell proliferation; hit rate 1.1% among 86,000; viability, % at 10 µM (by protocol); HUVEC proliferation, CellTiter-Glo luminescence, 72 h; active compounds read low; AID 648;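 active = viability at or below 30%; inactive = viability above 30%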
PTEN del growth: suppresses growth of cells with PTEN deletion; HCT116 PTEN-null viability, CellTiter-Glo, 60 h; active compounds read low; viability, % at 10 µM; hit rate 1.2% among 140,000; AID 827;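 active = viability at or below a set limit, 4 SD under the median of all tested compounds, cut at about 3.7% in these data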;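 note: PTEN knockout HCT116 line with beta catenin targeted HCT116 as companion control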
Fibroblast inh: blocks proliferation of human lung fibroblasts; hit rate 1.1% among 85,000; LL 47 human lung fibroblast viability, ATP luminescence; active compounds read low; viability, % at 10 µM; AID 719;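 active = viability at or below 50% in the single dose screen; inactive = viability above 50%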;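 note: compound exposure lasted 72 h before the ATP readout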
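Material: human lung fibroblast line LL 47, low passage; Evaluation: viability percentage against median untreated-cell control; Buffer or medium: 15% FBS in IMEM; Incubation: 72 h compound exposure at 37 °C after overnight plating; Dosing: 0.1% DMSO in all compound wells; Measured by: CellTiter-Glo luminescence.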
Numbers stand for hits.

Screening Cc1cc(C)n(-c2nc(NC(C)(C)C)nc(NC(C)(C)C)n2)n1 returned bCat KO growth 4.6 and PTEN del growth inactive.
OC(COCc1ccc(Cl)cc1)CN1CCN(CC(O)COCc2ccc(Cl)cc2)CC1 (stereo not drawn) was read as H69AR growth 86K inactive, bCat KO growth 5.5, HUVEC inhibit inactive, PTEN del growth inactive and Fibroblast inh inactive.
C=CCn1c(SCc2c(C)noc2C)nc2sc(C)c(C)c2c1=O was read as H69AR growth 86K 19.5, bCat KO growth inactive, HUVEC inhibit inactive, PTEN del growth inactive and Fibroblast inh inactive.
For Clc1cccc2sc(N3CCCCC3)nc12 the results were bCat KO growth inactive and PTEN del growth inactive.
Screening Cc1cc(NC(=O)c2cccc(S(=O)(=O)N(C)C)c2)n(-c2ccccn2)n1 returned H69AR growth 86K 26.4, bCat KO growth inactive, HUVEC inhibit inactive, PTEN del growth inactive and Fibroblast inh inactive.
Screening CCOC(=O)N1CCN(c2ccc(O)cc2)CC1 returned bCat KO growth inactive and PTEN del growth inactive.
CCOC(=O)c1sc(Nc2nc3c(OC)cccc3s2)nc1C was read as bCat KO growth inactive and PTEN del growth inactive.
COc1ccc(OC)c(/C=N/N(C)c2ccccc2)c1 was read as H69AR growth 86K inactive, bCat KO growth inactive, HUVEC inhibit inactive, PTEN del growth inactive and Fibroblast inh inactive.
For Cc1onc(C(=O)N2CCC(C(N)=O)CC2)c1-c1ccccc1Cl the results were H69AR growth 86K inactive, bCat KO growth inactive, HUVEC inhibit inactive, PTEN del growth inactive and Fibroblast inh inactive.
For Cc1ccc(F)cc1NC(=S)NCCc1ccccc1 the results were bCat KO growth inactive and PTEN del growth inactive.
For O=C(OCn1nnc2ccccc2c1=O)c1cc(-c2ccccc2)nc2ccccc12 the results were bCat KO growth inactive and PTEN del growth inactive.
Cn1c(N2CCN(c3ccccn3)CC2)nc2c1c(=O)n(Cc1ccccc1Cl)c(=O)n2C was read as H69AR growth 86K 23, HUVEC inhibit inactive and Fibroblast inh inactive.
`CC(C)=CCC/C(C)=C/CCC(C)NCCN1CCNCC1` (stereo not drawn) gave H69AR growth 86K inactive, bCat KO growth 1.8, HUVEC inhibit inactive, PTEN del growth 1.8 and Fibroblast inh 13.8.
Screening O=C(NC1CCCCC1)N(Cc1cc2cc3c(cc2[nH]c1=O)OCCO3)C1CCCCC1 returned H69AR growth 86K 36, bCat KO growth inactive, HUVEC inhibit inactive, PTEN del growth inactive and Fibroblast inh inactive.
CCOC(=O)/C=C/C(=O)Nc1ccccc1-c1ccccc1NC(=O)/C=C/C(=O)OCC was read as bCat KO growth 3.9 and PTEN del growth 2.0.
For Cc1cccc(NS(=O)(=O)c2cc(C(=O)NCCC3=CCCCC3)ccc2Cl)c1 the results were bCat KO growth inactive and PTEN del growth inactive.
`CCCCC1CCC(/C(N)=N/O)CC1` (stereo not drawn) gave H69AR growth 86K 26.7, bCat KO growth inactive, HUVEC inhibit inactive and PTEN del growth inactive.
O=C(Nc1nnc(-c2ccc3c(c2)CCCC3)o1)C1CCCCC1 was read as H69AR growth 86K inactive, bCat KO growth inactive, HUVEC inhibit inactive, PTEN del growth inactive and Fibroblast inh inactive.
Screening CCOC(=O)CC1=C(C(=O)OCC)C(c2ccc(C)o2)C(C#N)=C(N)O1 (stereo not drawn) returned H69AR growth 86K inactive, bCat KO growth inactive, HUVEC inhibit inactive, PTEN del growth inactive and Fibroblast inh inactive.
`CC1(C)CC(=O)/C(=C\c2cccc([N+](=O)[O-])c2)C(C)(C)N1` gave bCat KO growth inactive and PTEN del growth inactive.
`Cc1cc(C)n(-c2nnc(NC34CC5CC(CC(C5)C3)C4)nn2)n1` gave bCat KO growth inactive and PTEN del growth inactive.
CC(=O)N1CCC(N(CCN2CCOCC2)C(=S)Nc2c(C)cccc2C)CC1 was read as bCat KO growth inactive and PTEN del growth inactive.
COC(=O)COc1ccc(/C=N/NC(=O)c2ccc(N(Cc3ccccc3)S(C)(=O)=O)cc2)cc1 was read as bCat KO growth inactive and PTEN del growth inactive.
`CCc1cccc(C)c1NC(=S)NCCc1c(C)[nH]c2ccc(C)cc12` gave bCat KO growth 3.5 and PTEN del growth inactive.
`Cc1cc(C)n(-c2nc(SCC(=O)Nc3nccs3)c3c4c(sc3n2)COC(C)(C)C4)n1` gave H69AR growth 86K inactive, bCat KO growth inactive, HUVEC inhibit inactive, PTEN del growth inactive and Fibroblast inh inactive.
For O=C(Nc1ncccn1)c1cc([N+](=O)[O-])cc([N+](=O)[O-])c1 the results were bCat KO growth inactive and PTEN del growth inactive.
For Oc1ccc(-c2nc3ccccn3c2NCc2ccco2)cc1 the results were H69AR growth 86K inactive, bCat KO growth inactive, HUVEC inhibit inactive, PTEN del growth inactive and Fibroblast inh inactive.
`C=CCNc1nnc(SC2CC(=O)N(c3ccc(OCCC)cc3)C2=O)s1` (stereo not drawn) gave H69AR growth 86K 1.9, bCat KO growth inactive, HUVEC inhibit inactive, PTEN del growth inactive and Fibroblast inh inactive.
For O=c1cc(/C=C/c2cccs2)[nH]c2ccccc12 the results were H69AR growth 86K 25, bCat KO growth inactive, HUVEC inhibit inactive, PTEN del growth inactive and Fibroblast inh inactive.
Screening CC1(C(=O)OCC(=O)c2c[nH]c3ccccc23)CC1(Cl)Cl (stereo not drawn) returned bCat KO growth inactive and PTEN del growth inactive.
For Cc1ccc2cc(CN(Cc3ccccc3)Cc3nnnn3C3CCCC3)c(=O)[nH]c2c1 the results were H69AR growth 86K 5.0, bCat KO growth inactive, HUVEC inhibit inactive, PTEN del growth inactive and Fibroblast inh inactive.
For CSc1nccc(-c2nn(-c3ccc(C)cc3)ccc2=O)n1 the results were H69AR growth 86K 24, bCat KO growth inactive, HUVEC inhibit inactive, PTEN del growth inactive and Fibroblast inh inactive.
Cc1cc(=O)[nH]c(N/N=C/c2ccccn2)n1 was read as bCat KO growth inactive and PTEN del growth inactive.
For O=C(NNS(=O)(=O)c1ccc2ccccc2c1)c1cc(-c2ccccn2)nc2ccccc12 the results were bCat KO growth inactive and PTEN del growth inactive.
COc1ccc(Cl)cc1NC(=O)C1CSC(c2ccncc2)=N1 (stereo not drawn) was read as H69AR growth 86K 30, bCat KO growth inactive, HUVEC inhibit inactive, PTEN del growth inactive and Fibroblast inh inactive.
`O=C(Cc1cccs1)N1CCCC(c2nc3c(nnn3Cc3ccccc3Cl)c(=O)[nH]2)C1` (stereo not drawn) gave H69AR growth 86K inactive, bCat KO growth inactive, HUVEC inhibit inactive, PTEN del growth inactive and Fibroblast inh inactive.
For COc1cccc(NS(=O)(=O)c2c(C)cc(C)cc2C)c1 the results were H69AR growth 86K inactive, bCat KO growth inactive, HUVEC inhibit inactive, PTEN del growth inactive and Fibroblast inh inactive.
Screening COc1ccccc1-c1nnc(NC(=O)c2ccc(S(=O)(=O)N(C)C)cc2)o1 returned H69AR growth 86K inactive, bCat KO growth inactive, HUVEC inhibit inactive, PTEN del growth inactive and Fibroblast inh inactive.
Cc1c(Cl)cccc1Nc1nc(N)nc(CN2CCc3ccccc3C2)n1 was read as H69AR growth 86K 15, bCat KO growth inactive, HUVEC inhibit inactive, PTEN del growth inactive and Fibroblast inh inactive.
